# Laboratory results: ChEMBL document CHEMBL1641480, “Antioxidant activity of a new C-glycosylflavone from the leaves of Ficus microcarpa” (Bioorg Med Chem Lett, 2011)
# Calls of active or inactive are those of the source. The calls are words filed in the database; no cut-off is given here.
# Experiments:
# Format in all cases: functional
# [1] = Metal chelating activity of the compound at 1 to 2 uM
# Procedure, shortened: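 Chelation: compound mixed 1:1 with CuSO4, then calcein added. Fluorescence read at excitation 485 nm and emission 535 nm, compared with calcein-only control. Tested at 1 and 2 μM; mean ± S.D.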
# [2] = Antioxidant activity assessed as copper ion radical scavenging activity at 2 uM
# Procedure, shortened: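 Cu(II)-reducing test: compound in distilled water mixed 40:160 with 0.5 mM CuCl2 plus 0.75 mM neocuproine in 10 mM phosphate buffer, pH 7.4. Absorbance read at 454 nm for 1 h. Reduced Cu(I) concentration measured at 2 μM compound.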
# [3] = Antioxidant activity assessed as peroxyl radical scavenging activity at 1 to 2 uM by ORAC assay
# Procedure, shortened: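 ORAC peroxyl-radical assay at 1.0 and 2.0 μM. Fluorescein is the radical target and 20 mM AAPH the generator. Fluorescence recorded every 2 min after AAPH, relative to the initial reading. Net area under the decay curve versus blank, expressed as μM Trolox equivalents against freshly prepared Trolox standard.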
SMILES,Activity [1],Activity [2],Activity [3]
Oc1cc(O)c2c(c1)O[C@H](c1ccc(O)c(O)c1)[C@H](O)C2,inactive,Active,Active
O=c1cc(-c2ccc(O[C@@H]3O[C@H](CO)[C@@H](O)[C@H](O)[C@H]3O)cc2)oc2cc(O)c([C@@H]3O[C@H](CO)[C@@H](O)[C@H](O)[C@H]3O)c(O)c12,inactive,inactive,–
CC1=CC(=O)CC(C)(C)[C@H]1/C=C/[C@@H](C)O[C@@H]1O[C@H](CO[C@@H]2O[C@@H](CO)[C@H](O)[C@H]2O)[C@@H](O)[C@H](O)[C@H]1O,inactive,inactive,inactive
CCCCCCCCCCCCCCCCCC(=O)OC[C@H]1O[C@@H](O[C@H]2CC[C@@]3(C)C(=CC[C@H]4[C@@H]5CC[C@H]([C@H](C)CC[C@@H](CC)C(C)C)[C@@]5(C)CC[C@@H]43)C2)[C@H](O)[C@@H](O)[C@@H]1O,inactive,inactive,inactive
C[C@@H]1C[C@H](O)CC(C)(C)[C@@]1(O)CC[C@H](C)O[C@H]1O[C@@H](CO)[C@H](O)[C@@H](O)[C@@H]1O,inactive,inactive,inactive
C[C@H](O)/C=C/[C@@]1(O)C(C)(C)C[C@H](O)C[C@@]1(C)O,inactive,inactive,inactive
CC[C@H](CC[C@@H](C)[C@H]1CC[C@H]2[C@@H]3CC=C4C[C@@H](O[C@@H]5O[C@H](CO)[C@@H](O)[C@H](O)[C@H]5O)CC[C@]4(C)[C@H]3CC[C@]12C)C(C)C,inactive,inactive,inactive
Oc1cc(O)c2c(c1)O[C@H](c1ccc(O)c(O)c1)[C@@H](O)C2,inactive,Active,Active
O=c1cc(-c2ccc(O)cc2)oc2cc(O)c([C@@H]3O[C@H](CO)[C@@H](O)[C@H](O)[C@H]3O)c(O)c12,inactive,inactive,–
CC[C@H](CC[C@@H](C)[C@H]1CC[C@H]2[C@@H]3CC=C4C[C@@H](O)CC[C@]4(C)[C@H]3CC[C@]12C)C(C)C,inactive,inactive,inactive
COc1cc(/C=C/CO)cc(OC)c1O[C@@H]1O[C@H](CO)[C@@H](O)[C@H](O)[C@H]1O,inactive,inactive,inactive
O=c1cc(-c2ccc(O)c(O)c2)oc2cc(O)c([C@@H]3O[C@H](CO)[C@@H](O)[C@H](O)[C@H]3O)c(O)c12,inactive,Active,Active
O=c1cc(-c2ccc(O)cc2)oc2c([C@@H]3O[C@H](CO)[C@@H](O)[C@H](O)[C@H]3O[C@H]3OC[C@@](O)(CO)[C@@H]3O)c(O)cc(O)c12,inactive,inactive,–
C[C@H](/C=C/[C@]1(O)C(C)(C)C[C@@H](O)C[C@]1(C)O)O[C@H]1O[C@@H](CO)[C@H](O)[C@@H](O)[C@@H]1O,inactive,inactive,inactive
